{
  "source": "paper PMC7337098",
  "about": "(Cell reports, 2020)",
  "key": {"[1]": {"target": "T1, P2X3R with TMEM163 (Homo sapiens, UniProt P56373)", "T1 sequence (P56373 1-397)": "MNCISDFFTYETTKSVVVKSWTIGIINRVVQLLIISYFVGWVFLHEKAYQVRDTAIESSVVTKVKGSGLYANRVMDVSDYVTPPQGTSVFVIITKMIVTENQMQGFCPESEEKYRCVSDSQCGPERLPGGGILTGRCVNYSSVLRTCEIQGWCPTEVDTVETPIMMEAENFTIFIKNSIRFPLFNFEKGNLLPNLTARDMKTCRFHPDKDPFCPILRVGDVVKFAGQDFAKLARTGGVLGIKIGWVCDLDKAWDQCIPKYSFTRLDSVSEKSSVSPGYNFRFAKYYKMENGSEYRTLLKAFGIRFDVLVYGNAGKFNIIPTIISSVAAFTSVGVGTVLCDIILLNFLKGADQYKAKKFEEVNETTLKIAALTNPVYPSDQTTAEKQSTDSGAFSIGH", "T1 sequence (Q8TC26 1-289 partner)": "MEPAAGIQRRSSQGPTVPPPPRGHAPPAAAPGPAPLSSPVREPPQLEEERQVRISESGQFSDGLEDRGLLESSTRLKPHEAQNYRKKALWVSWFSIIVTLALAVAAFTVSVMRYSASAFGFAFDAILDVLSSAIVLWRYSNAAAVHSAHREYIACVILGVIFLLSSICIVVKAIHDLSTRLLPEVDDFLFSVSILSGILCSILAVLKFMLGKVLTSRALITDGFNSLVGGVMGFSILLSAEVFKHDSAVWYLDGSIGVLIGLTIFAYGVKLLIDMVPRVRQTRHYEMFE", "assay_type": "cell-based"}, "[2]": {"system": "P2XRs in DRG neurons", "assay": "Whole-cell recording of ATP-evoked currents, primary DRG neurons from WT mice", "assay_type": "cell-based", "details": "Mus musculus, DRG neuron, read-out: ATP EC50"}, "[3]": {"target": "T2, P2X3R (Homo sapiens, UniProt P56373)", "T2 sequence (P56373 1-397)": "T1 sequence (P56373 1-397)", "assay_type": "cell-based", "details": "100 μM ATP, outside-out patch"}, "[4]": {"target": "T2, P2X3R", "assay": "Calcium FLIPR ATP dose response, P2X3R-stable HEK cells transfected with pcDNA3", "assay_type": "cell-based"}, "[5]": {"target": "T1, P2X3R with TMEM163", "assay": "Calcium FLIPR ATP dose response, P2X3R-stable HEK cells transfected with TMEM163", "assay_type": "cell-based"}, "[6]": {"system": "endogenous P2 receptors in HEK cells", "assay": "Calcium FLIPR response of HEK cells", "assay_type": "cell-based, human", "details": "untransfected (Mock) HEK cells"}, "[7]": {"target": "T1, P2X3R with TMEM163", "assay_type": "cell-based", "details": "100 μM ATP, outside-out patch"}, "[8]": {"target": "T2, P2X3R", "assay_type": "cell-based"}, "[9]": {"system": "WT mice", "assay": "ATP-evoked freezing behavior after hind paw injection", "assay_type": "in vivo, mouse", "details": "3 μmol ATP into hind paw, 4 min after injection, saline 6.7 ± 3.2 s"}, "[10]": {"system": "P2XRs in TMEM163 KO DRG neurons", "assay_type": "cell-based", "details": "Mus musculus, DRG neuron, read-out: ATP EC50"}, "[11]": {"system": "P2XR in cerebellar granule cells", "assay_type": "cell-based, mouse", "details": "TNP-ATP 10 μM co-applied with ATP; untreated 23.55 ± 6.96 pA; n = 3"}, "[12]": {"system": "P2X3R and P2X2R", "assay": "Calcium FLIPR assay, HEK cells stably expressing both P2X3R and P2X2R", "assay_type": "cell-based, human", "details": "read-out: α,β-MeATP EC50, HEK cell lines stably expressing both P2X3R and P2X2R"}, "[13]": {"target": "T3, P2X4R (Homo sapiens, UniProt Q99571)", "T3 sequence (Q99571 1-388)": "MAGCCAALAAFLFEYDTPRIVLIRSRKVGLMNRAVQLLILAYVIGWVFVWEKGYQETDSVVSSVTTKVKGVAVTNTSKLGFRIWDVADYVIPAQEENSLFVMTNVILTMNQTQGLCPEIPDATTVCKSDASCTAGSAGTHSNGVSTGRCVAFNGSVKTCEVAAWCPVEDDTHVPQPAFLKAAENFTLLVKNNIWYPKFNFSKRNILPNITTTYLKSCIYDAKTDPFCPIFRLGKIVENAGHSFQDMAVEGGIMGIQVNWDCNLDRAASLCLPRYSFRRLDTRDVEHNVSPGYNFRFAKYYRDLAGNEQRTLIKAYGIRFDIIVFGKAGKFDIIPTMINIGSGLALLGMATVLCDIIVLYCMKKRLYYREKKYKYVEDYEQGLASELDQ", "assay_type": "cell-based", "details": "P2X4R alone; 10 μM ivermectin pre-applied 10 s; ATP 1.3 μM; n = 7", "in_short": "(§1)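 Xenopus oocytes (surgically harvested, collagenase-treated) co-injected with 25 pg P2X4R cRNA plus 2 ng TMEM163 cRNA, or 2 ng Neto2 cRNA as the control. TEVC at Vh −30 mV, room temperature, in 90 mM NaCl, 1 mM KCl, 2 mM CaCl2, 10 mM HEPES pH 7.4. […] Mean ± SEM; Student's t test.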"}, "[14]": {"target": "T4, P2X4R with TMEM163 (Homo sapiens, UniProt Q99571)", "T4 sequence (Q99571 1-388)": "T3 sequence (Q99571 1-388)", "assay_type": "cell-based", "details": "10 μM ivermectin pre-applied 10 s, ATP 1.3 μM, n = 7", "in_short": "as §1"}},
  "note": "Structures can show the parent of a compound that is named as a salt. Where two headings read alike, the source gives them in different places.",
  "data": [
    {"compound": "Nc1ncnc2c1ncn2[C@@H]1O[C@H](COP(=O)([O-])OP(=O)([O-])OP(=O)([O-])[O-])[C@@H](O)[C@H]1O.[Mg+2].[Mg+2]", "note": "[ATP, Adenosine 5′-triphosphate magnesium salt]", "values": [
      {"measurement": "EC50", "setting": "[1]; ATP EC50, 25 pg P2X3R with 2 ng TMEM163, TEVC, 20-min interval", "value": "261 ± 27.2", "unit": "nM"},
      {"measurement": "Hill coefficient", "setting": "[1]; P2X3R with TMEM163, ATP TEVC dose response", "value": "0.98 ± 0.15"},
      {"measurement": "EC50", "setting": "[2]", "value": "5920 ± 1170", "unit": "nM"},
      {"measurement": "mean rise time of ATP-evoked currents", "setting": "[3]", "value": "0.43 ± 0.042", "unit": "ms"},
      {"measurement": "Hill coefficient", "setting": "[4]", "value": "0.99 ± 0.03"},
      {"measurement": "EC50", "setting": "[5]", "value": "1270 ± 110", "unit": "nM"},
      {"measurement": "Hill coefficient", "setting": "[5]; P2X3R with TMEM163, ATP calcium FLIPR dose response", "value": "0.73 ± 0.04"},
      {"measurement": "ATP concentrations at which HEK cells (Mock) responded", "setting": "[6]", "value": "above 1 μM"},
      {"measurement": "mean rise time of ATP-evoked currents", "setting": "[7]", "value": "0.50 ± 0.061", "unit": "ms"},
      {"measurement": "EC50", "setting": "[8]", "value": "1300 ± 230", "unit": "nM"},
      {"measurement": "Hill coefficient", "setting": "[8]; P2X3R, ATP TEVC dose response", "value": "1.04 ± 0.14"},
      {"measurement": "mean cumulative duration of freezing behaviors", "setting": "[9]", "value": "74 ± 7.1", "unit": "s"},
      {"measurement": "EC50", "setting": "[10]", "value": "31000 ± 15100", "unit": "nM"}
    ]},
    {"compound": "Nc1ncnc2c1ncn2[C@@H]1O[C@H](COP(=O)(O)OP(=O)(O)OP(=O)(O)O)[C@H]2OC3(O[C@H]21)C([N+](=O)[O-])=CC(=[N+]([O-])[O-])C=C3[N+](=O)[O-]", "note": "(some centres unmarked) [TNP-ATP, TNP-ATP triethylammonium salt]", "values": [
      {"measurement": "ATP-evoked current", "setting": "[11]", "value": "0.53 ± 0.25", "unit": "pA"}
    ]},
    {"compound": "Nc1ncnc2c1ncn2[C@@H]1O[C@H](COP(=O)(O)CP(=O)(O)OP(=O)(O)O)[C@@H](O)[C@H]1O", "note": "[α,β-MeATP, α, β-Methyleneadenosine 5′-triphosphate lithium salt]", "values": [
      {"measurement": "EC50", "setting": "[12]", "value": "656 ± 88.7", "unit": "nM"}
    ]},
    {"compound": "ivermectin", "values": [
      {"measurement": "potentiation of ATP-evoked currents (ratio with and without ivermectin)", "setting": "[13]", "value": "3.7 ± 0.5", "unit": "times"},
      {"measurement": "potentiation of ATP-evoked currents (ratio with and without ivermectin)", "setting": "[14]", "value": "1.9 ± 0.2", "unit": "times"}
    ]}
  ]
}
